Here are results for 4 compounds from ChEMBL document CHEMBL1799960, “Diadenosine 5',5''-(boranated)polyphosphonate analogues as selective nucleotide pyrophosphatase/phosphodiesterase inhibitors” (J Med Chem, 2010).

The target of experiment [1] is T1, Ectonucleotide pyrophosphatase/phosphodiesterase family member 1 (Homo sapiens) (UniProt P22413).
T1 sequence (whole entry): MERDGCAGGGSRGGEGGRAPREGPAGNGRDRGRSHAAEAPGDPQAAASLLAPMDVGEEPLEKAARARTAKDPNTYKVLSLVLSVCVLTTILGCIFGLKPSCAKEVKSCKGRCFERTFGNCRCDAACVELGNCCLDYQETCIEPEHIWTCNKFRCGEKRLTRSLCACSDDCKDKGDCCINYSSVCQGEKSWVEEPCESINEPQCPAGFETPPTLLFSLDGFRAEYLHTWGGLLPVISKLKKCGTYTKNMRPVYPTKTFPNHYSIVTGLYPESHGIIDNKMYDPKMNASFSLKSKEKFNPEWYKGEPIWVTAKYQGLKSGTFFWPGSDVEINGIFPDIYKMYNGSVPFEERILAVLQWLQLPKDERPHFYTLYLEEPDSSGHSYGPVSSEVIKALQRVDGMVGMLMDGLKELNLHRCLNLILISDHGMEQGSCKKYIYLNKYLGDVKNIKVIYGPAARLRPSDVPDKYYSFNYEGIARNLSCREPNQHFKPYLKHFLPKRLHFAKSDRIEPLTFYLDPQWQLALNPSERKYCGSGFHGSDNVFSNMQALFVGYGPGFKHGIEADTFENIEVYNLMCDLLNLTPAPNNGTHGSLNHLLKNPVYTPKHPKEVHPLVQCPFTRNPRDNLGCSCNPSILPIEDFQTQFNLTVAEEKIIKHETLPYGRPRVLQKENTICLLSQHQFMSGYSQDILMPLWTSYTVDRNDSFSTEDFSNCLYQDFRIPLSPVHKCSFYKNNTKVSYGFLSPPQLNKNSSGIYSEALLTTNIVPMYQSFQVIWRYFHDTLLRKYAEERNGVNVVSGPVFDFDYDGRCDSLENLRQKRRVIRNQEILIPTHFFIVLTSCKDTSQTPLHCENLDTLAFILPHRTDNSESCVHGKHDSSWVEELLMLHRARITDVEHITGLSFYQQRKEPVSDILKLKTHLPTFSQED
Nature of the experiment: Inhibition of human NPP1 expressed in COS7 cells assessed as production of p-nitrophenol using Ap5A as the substrate at 100 uM after 30 mins […]. To be noted: COS-7. It is filed as cell-based.

In experiment [2] the target is P2Y purinoceptor 2 (Homo sapiens) (UniProt P41231). Put plainly: Agonist activity at GFP tagged-human P2Y2 receptor expressed in human 1321N1 cells assessed as elevation in calcium level at 25 uM after 30 mins by fluorescence spectrophotometric analysis. Format: functional, cell-based.
P2Y purinoceptor 2 (Homo sapiens), sequence (P41231 whole entry): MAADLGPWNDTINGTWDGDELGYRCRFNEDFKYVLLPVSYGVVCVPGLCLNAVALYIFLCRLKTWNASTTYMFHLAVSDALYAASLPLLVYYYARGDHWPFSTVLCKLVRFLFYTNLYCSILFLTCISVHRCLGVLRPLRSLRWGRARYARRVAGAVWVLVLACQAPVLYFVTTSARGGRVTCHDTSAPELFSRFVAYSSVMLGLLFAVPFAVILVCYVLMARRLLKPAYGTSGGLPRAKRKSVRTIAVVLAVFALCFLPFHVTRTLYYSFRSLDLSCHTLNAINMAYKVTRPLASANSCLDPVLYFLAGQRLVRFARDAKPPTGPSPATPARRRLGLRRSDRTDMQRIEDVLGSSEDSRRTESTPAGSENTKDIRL
The target of experiment [3] is T1, Ectonucleotide pyrophosphatase/phosphodiesterase family member 1 (Homo sapiens). Put plainly: Inhibition of human NPP1 expressed in COS7 cells assessed as production of p-nitrophenol using pnp-TMP as the substrate at 100 uM after 15 mins […]. Format: cell-based. To be noted: COS-7. The gist of the method:
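Human NPP1, NPP2 (membrane lysate or conditioned medium for the secreted form) or NPP3 from transfected COS-7 cells, preincubated 3 min at 37 °C in 50 mM Tris pH 8.5 buffer with CaCl2, NaCl and KCl. Substrate and inhibitor both at 100 μM final. pnp-TMP: p-nitrophenol read at 405 nm at 15 min. ATP or Ap5A: stopped at 30 min with perchloric acid, then HPLC. Results as % residual activity versus control; three to six experiments in triplicate.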

In experiment [4] the target is T2, Ectonucleotide pyrophosphatase/phosphodiesterase family member 3 (Homo sapiens) (UniProt O14638).
T2 sequence (whole entry): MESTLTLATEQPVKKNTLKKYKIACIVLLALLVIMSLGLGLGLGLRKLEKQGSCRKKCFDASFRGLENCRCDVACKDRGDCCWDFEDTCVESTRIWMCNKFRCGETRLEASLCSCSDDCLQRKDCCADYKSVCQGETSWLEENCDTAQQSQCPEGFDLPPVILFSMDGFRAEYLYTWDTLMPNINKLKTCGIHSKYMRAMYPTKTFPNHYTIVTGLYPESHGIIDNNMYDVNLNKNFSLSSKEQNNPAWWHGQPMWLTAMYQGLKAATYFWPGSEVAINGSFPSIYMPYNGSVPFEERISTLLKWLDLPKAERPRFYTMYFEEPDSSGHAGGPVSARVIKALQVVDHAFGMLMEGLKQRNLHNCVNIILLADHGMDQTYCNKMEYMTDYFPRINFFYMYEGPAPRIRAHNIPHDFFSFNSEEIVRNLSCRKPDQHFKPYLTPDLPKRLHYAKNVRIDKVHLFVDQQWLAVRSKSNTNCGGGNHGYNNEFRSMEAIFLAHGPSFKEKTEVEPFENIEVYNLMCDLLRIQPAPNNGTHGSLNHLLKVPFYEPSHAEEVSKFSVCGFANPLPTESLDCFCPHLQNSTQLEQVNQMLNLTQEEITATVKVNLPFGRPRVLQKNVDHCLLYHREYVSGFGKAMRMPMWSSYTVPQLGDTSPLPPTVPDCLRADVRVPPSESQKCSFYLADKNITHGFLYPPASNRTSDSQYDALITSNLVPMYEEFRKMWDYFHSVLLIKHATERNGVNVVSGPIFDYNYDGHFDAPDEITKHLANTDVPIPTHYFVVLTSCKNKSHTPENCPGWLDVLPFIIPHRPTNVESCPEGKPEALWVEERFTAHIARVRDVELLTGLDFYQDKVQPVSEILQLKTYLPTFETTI
Nature of the experiment: Inhibition of human NPP3 expressed in COS7 cells assessed as amount of inorganic phosphate released using ATP as the substrate at 100 uM after 15 mins by malachite green reagent method. Format: cell-based. As to conditions: COS-7.

The target in experiment [5] is T1, Ectonucleotide pyrophosphatase/phosphodiesterase family member 1 (Homo sapiens). Put plainly: Activity of human NPP1 expressed in COS7 cells assessed as production of p-nitrophenol using Ap5A as the substrate at 100 uM after 30 mins by malachite green reagent method. Format: cell-based. To be noted: COS-7.
The target in experiment [6] is T3, Ectonucleotide pyrophosphatase/phosphodiesterase family member 1 (Homo sapiens, UniProt P22413).
T3 sequence (P22413 whole entry): T1 sequence (whole entry)
Nature of the experiment: Inhibition of human NPP1 expressed in COS7 cells assessed as production of p-nitrophenol using pnp-TMP as the substrate after 15 mins […]. Format: cell-based, COS-7. Summed up:
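Human NPP1 COS-7 extract in Tris pH 8.5 buffer at 37 °C with pnp-TMP; p-nitrophenol read at 405 nm after 15 min. […] Values from Dixon and Cornish-Bowden plots of three independent experiments in triplicate.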

pIC50, pKi: −log10 of the molar value. Activity calls are given as the source filed them. The calls are words filed in the database; no cut-off is given here.

With `Nc1ncnc2c1ncn2[C@H]1C[C@H](O)[C@@H](COP(=O)(O)CP(=O)(O)OP(=O)(O)CP(=O)(O)OC[C@H]2O[C@@H](n3cnc4c(N)ncnc43)C[C@@H]2O)O1`, the inhibition – broadly, the change of the read-out against control, counted positive when it falls – in experiment [1] is 60%; in experiment [3], above 90%; in experiment [4], 90%. Further, the outcome in experiment [2] was inactive. Besides, the Activity in experiment [5] came to 2.3%. Moreover, the negative logarithm of the IC50 (pIC50) (in general, the IC50 on a negative log10 scale, so that one unit is a factor of ten) in experiment [6] is 4.30. For the same compound, in experiment [6], the pKi (usually the negative decadic logarithm of the Ki, by convention in mol/L) is 4.29.
As for `BP(=O)(OP(=O)(O)CP(=O)(O)OC[C@H]1O[C@@H](n2cnc3c(N)ncnc32)[C@H](O)[C@@H]1O)OP(=O)(O)CP(=O)(O)OC[C@H]1O[C@@H](n2cnc3c(N)ncnc32)[C@H](O)[C@@H]1O`, the inhibition is 60% in experiment [1], above 90% in experiment [3] and 90% in experiment [4]. Also, the result in experiment [2] was inactive. The Activity in experiment [5] worked out at 7.5%. The negative-log IC50 (pIC50) in experiment [6] was 4.20. Moreover, in experiment [6], the pKi was 4.70.
For `BP(=O)(OP(=O)(O)CP(=O)(O)OC[C@H]1O[C@@H](n2cnc3c(N)ncnc32)C[C@@H]1O)OP(=O)(O)CP(=O)(O)OC[C@H]1O[C@@H](n2cnc3c(N)ncnc32)C[C@@H]1O`, the inhibition in experiment [1] is 60%; in experiment [3] it was above 90%; in experiment [4], 65%. The result in experiment [2] was inactive. For the same compound, the pIC50 in experiment [6] is 4.89. For the same compound, in experiment [6], the pKi is 5.05.
As to `Nc1ncnc2c1ncn2[C@@H]1O[C@H](COP(=O)(O)CP(=O)(O)OP(=O)(O)CP(=O)(O)OC[C@H]2O[C@@H](n3cnc4c(N)ncnc43)[C@H](O)[C@@H]2O)[C@@H](O)[C@H]1O`, the inhibition in experiment [1] was 20%; in experiment [3], above 90%; in experiment [4] it was 65%. Moreover, the outcome in experiment [2] was inactive. For the same compound, the Activity in experiment [5] turned out to be 13%. In addition, the pIC50 in experiment [6] was 4.48. Further, the negative-log Ki (pKi) in experiment [6] is 4.89.
